The values below come from ChEMBL document CHEMBL3808328, “Caged xanthones: Potent inhibitors of global predominant MRSA USA300” (Bioorg Med Chem Lett, 2016).

For assay [1], the system named is Staphylococcus aureus. Kind of assay: Antibacterial activity against methicillin-susceptible Staphylococcus aureus ATCC 25923 assessed as zone of inhibition at 30 ug after 18 hrs by disk diffusion method. The assay is classed as functional. To be noted: ATCC 25923, 18 h, read-out: DIZ. Summed up:
(§1)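 Disks 6 mm in diameter; a 6 mm zone means no growth inhibition. The diameters of complete-inhibition zones are averaged over at least three independent experiments and reported with standard errors.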

Assay [2] has as its system Staphylococcus aureus. Put plainly: Bactericidal activity against methicillin-resistant Staphylococcus aureus USA300 SF8300 after 18 to 20 hrs. The assay is classed as functional. In a few lines: (§2)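 Broth microdilution to find MIC and MBC against MRSA USA300 SF8300. Each compound was serially 2-fold diluted starting from its stock concentration.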
The subject of assay [3] is Staphylococcus aureus. Kind of assay: Antibacterial activity against methicillin-resistant Staphylococcus aureus USA300 SF8300 assessed as zone of inhibition at 30 ug after 18 hrs by disk diffusion method. To be noted: USA300 SF8300, 18 h, read-out: DIZ. The class given is functional. Summed up: (§3)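 Disk diffusion on 6 mm paper disks, with methicillin-susceptible S. aureus ATCC 25923 as the control strain alongside MRSA USA300 SF8300. The read-out is the diameter of the complete inhibition zone, averaged over at least three independent experiments and reported with standard errors. A 6 mm zone means no growth inhibition.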

Assay [4] has as its system Staphylococcus aureus. Put plainly: Antibacterial activity against methicillin-resistant Staphylococcus aureus USA300 SF8300 assessed as growth inhibition after 18 to 20 hrs by microdilution assay. The assay is classed as functional. In a few lines: as §2
The test system of assay [5] is Staphylococcus aureus. Kind of assay: Antibacterial activity against methicillin-susceptible Staphylococcus aureus ATCC 29213 assessed as growth inhibition after 18 to 20 hrs by microdilution assay. The class given is functional. In a few lines:
(§4)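 Broth microdilution gives both MIC and MBC. Each compound is serially 2-fold diluted starting from its stock concentration.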
(In general: In broth dilution the organism is exposed to a series of concentrations in liquid medium.)

In assay [6] the test system is A549. Kind of assay: Cytotoxicity against human A549 cells assessed as reduction in cell viability after 24 to 48 hrs by Presto Blue assay. The assay is classed as cell-based.
Assay [7] relates to Staphylococcus aureus. Put plainly: Bactericidal activity against methicillin-susceptible Staphylococcus aureus ATCC 29213 after 18 to 20 hrs. The assay is classed as functional. Summed up:
as §4

Assay [8] concerns HEK293. Kind of assay: Cytotoxicity against human HEK293 cells assessed as reduction in cell viability after 24 to 48 hrs by […] assay.
The test system of assay [9] is Staphylococcus aureus. Put plainly: Antibacterial activity against methicillin-susceptible Staphylococcus aureus ATCC 25923 assessed as zone of inhibition at 10 ug after 18 hrs by disk diffusion method. To be noted: ATCC 25923, 18 h, read-out: DIZ. The class given is functional. Summed up:
as §1
(In general: In agar diffusion tests the substance spreads into inoculated agar from a disc or well.)

Assay [10] concerns Staphylococcus aureus. Kind of assay: Antibacterial activity against methicillin-resistant Staphylococcus aureus USA300 SF8300 assessed as zone of inhibition at 10 ug after 18 hrs by disk diffusion method. The assay is classed as functional. To be noted: USA300 SF8300, 18 h, read-out: DIZ. Summed up: as §3
The test system of assay [11] is Staphylococcus aureus. Put plainly: Antibacterial activity against methicillin-resistant Staphylococcus aureus USA300 SF8300 assessed as zone of inhibition at 1 ug after 18 hrs by disk diffusion method. The assay is classed as functional. To be noted: USA300 SF8300, 18 h, read-out: DIZ. Summed up: as §3
Assay [12] deals with Staphylococcus aureus. Kind of assay: Antibacterial activity against methicillin-susceptible Staphylococcus aureus ATCC 25923 assessed as zone of inhibition at 1 ug after 18 hrs by disk diffusion method. To be noted: ATCC 25923, 18 h, read-out: DIZ. The assay is classed as functional. In a few lines:
as §3

In brackets after ≈: the same amount, converted by molar mass.

A word on the MBC: it is the smallest concentration meeting the test's criterion for killing. A word on the MIC: it is the least concentration at which growth counts as inhibited. A word on the IC50: it is the concentration needed to halve the response being measured. Take `CC(C)=CCc1c2c(c(O)c3c1O[C@@]14C(=C[C@H]5CC1C(C)(C)O[C@]4(C/C=C(/C)C(=O)N[C@@H](Cc1ccccc1)C(=O)O)C5=O)C3=O)C=CC(C)(C)O2`: the zone of inhibition at 30 µg/disc in assay [1] was determined as 17.1 mm; in assay [3], 16.3 mm. For the same molecule, the minimum bactericidal concentration (MBC) in [2] stood at 25 µM (≈ 17.7 µg/mL); in [7], 12.5 µM (≈ 8.85 µg/mL). The MIC in [4] is 25 µM (≈ 17.7 µg/mL); in [5] it was 12.5 µM (≈ 8.85 µg/mL). Moreover, the IC50 in assay [6] stood at 12.2 µM.

As to `CC(C)=CCc1c(O)cc(O)c2c1OC13C(=CC4CC1C(C)(C)O[C@]3(CC=C(C)C)C4=O)C2=O`, the zone of inhibition at 30 µg/disc in assay [1] turned out to be 7.86 mm; in assay [3] it was 7.97 mm. Further, the results for the MBC in [2] and in assay [7] were greater than 400 µM and 200 µM (≈ 92.9 µg/mL), respectively. Further, the MIC in [4] is greater than 400 µM; in assay [5], 200 µM (≈ 92.9 µg/mL).

With `CC(C)=CCC[C@]1(C)C=Cc2c(O)c3c(c(CC=C(C)C)c2O1)O[C@]12C(=C[C@@H]4C[C@H]1C(C)(C)O[C@@]2(C/C=C(/C)C(=O)O)C4=O)C3=O` [GAMBOGIC ACID], the zone of inhibition at 30 µg/disc came out at 16.6 mm in assay [1] and 17.3 mm in assay [3]. Moreover, the MBC in assay [2] is 50 µM (≈ 31.4 µg/mL); in assay [7], 25 µM (≈ 15.7 µg/mL). The MIC was found to be 25 µM (≈ 15.7 µg/mL) in assay [4] and 12.5 µM (≈ 7.86 µg/mL) in [5]. For the same molecule, the values for the IC50 in [6] and in assay [8] were 3.4 µM and 1.72 µM, respectively.

`CC(C)=CCC/C(C)=C/Cc1c(O)c(CC=C(C)C)c2c(c1O)C(=O)C1=C[C@H]3CC4C(C)(C)O[C@](CC=C(C)C)(C3=O)[C@]14O2`: the zone of inhibition at 30 µg/disc in assay [1] and in [3] was 6 mm in each case.

For the molecule `CC[C@H](C)[C@H](NC(=O)/C(C)=C\C[C@]12OC(C)(C)C3C[C@H](C=C4C(=O)c5c(O)c6c(c(CC=C(C)C)c5O[C@@]431)OC(C)(C)C=C6)C2=O)C(=O)O`, the results for the zone of inhibition at 30 µg/disc in assay [1] and in [3] were 15.9 mm and 19.4 mm, respectively. Also, the MBC in assay [2] is 50 µM (≈ 33.7 µg/mL); in assay [7] it was 25 µM (≈ 16.8 µg/mL). For the same molecule, the MIC in [4] and in assay [5] was 25 µM (≈ 16.8 µg/mL) each time. Also, the IC50 in [6] was determined as 24.5 µM.

With `CC(C)=CCc1c2c(c(O)c3c1O[C@@]14C(=C[C@H]5CC1C(C)(C)O[C@]4(CC=C(C)C)C5=O)C3=O)C=CC(C)(C)O2`, the zone of inhibition at 30 µg/disc in assay [1] and in assay [3] was 6 mm each time. Further, the half-maximal inhibitory concentration (IC50) in assay [6] came to 1.42 µM; in assay [8] it was 0.81 µM.

In the case of `CC(C)=CCc1c2c(c(O)c3c1O[C@@]14C(=C[C@H]5CC1C(C)(C)O[C@]4(C/C=C(/C)C(=O)N1CCC[C@H]1C(=O)O)C5=O)C3=O)C=CC(C)(C)O2`, the zone of inhibition at 30 µg/disc in assay [1] was 13.1 mm; in [3], 15.9 mm. Besides, the MBC in [2] was greater than 100 µM; in assay [7] it was 100 µM (≈ 65.8 µg/mL). For the same molecule, the MIC in assay [4] was 100 µM (≈ 65.8 µg/mL); in assay [5] it was 50 µM (≈ 32.9 µg/mL). In addition, the IC50 in assay [6] was 21.1 µM.

With `COC(=O)/C(C)=C\C[C@]12OC(C)(C)C3C[C@H](C=C4C(=O)c5c(O)c6c(c(CC=C(C)C)c5O[C@@]431)OC(C)(C)C=C6)C2=O`, the zone of inhibition at 30 µg/disc in assay [1] and in assay [3] was 6 mm throughout.

Consider `CC(C)=CCc1c(O)cc(O)c2c1OC13C(=CC4(C/C=C/C(C)C)CC1C(C)(C)O[C@]3(CC=C(C)C)C4=O)C2=O`, for which the zone of inhibition at 30 µg/disc in assay [1] and in [3] was 6 mm in each case.

For `CC(C)=CCc1c2c(c(O)c3c1O[C@@]14C(=C[C@H]5CC1C(C)(C)O[C@]4(C/C=C(/C)C(=O)N[C@@H](CCC(N)=O)C(=O)O)C5=O)C3=O)C=CC(C)(C)O2`, the zone of inhibition at 30 µg/disc is 7.5 mm in [1] and 9.09 mm in assay [3].

Consider `CC(C)=CCc1c2c(c(O)c3c1O[C@@]14C(C[C@H]5CC1C(C)(C)O[C@]4(C/C=C(\C)C=O)C5=O)C3=O)C=CC(C)(C)O2` (stereo partly specified), for which the zone of inhibition at 30 µg/disc in assay [1] and in assay [3] was 6 mm each time.

In the case of `CC(C)=CCc1c2c(c(O)c3c1O[C@@]14C(=C[C@H]5CC1C(C)(C)O[C@]4(C/C=C(/C)C(=O)N[C@@H](CCC(=O)O)C(=O)O)C5=O)C3=O)C=CC(C)(C)O2`, the zone of inhibition at 30 µg/disc in assay [1] and in [3] was 6 mm in each case.

Turning to `CSCC[C@H](NC(=O)/C(C)=C\C[C@]12OC(C)(C)C3C[C@H](C=C4C(=O)c5c(O)c6c(c(CC=C(C)C)c5O[C@@]431)OC(C)(C)C=C6)C2=O)C(=O)O`, the zone of inhibition at 30 µg/disc in [1] was 7.09 mm; in assay [3], 9.53 mm.

As for `CC(C)=CCc1c2c(c(O)c3c1O[C@@]14C(=C[C@H]5CC1C(C)(C)O[C@]4(C/C=C(/C)C(=O)N[C@@H](CCC(=O)NC(c1ccccc1)(c1ccccc1)c1ccccc1)C(=O)O)C5=O)C3=O)C=CC(C)(C)O2`, the zone of inhibition at 30 µg/disc was found to be 6.89 mm in assay [1] and 8.21 mm in [3].

On to `CC(C)=CCc1c2c(c(O)c3c1O[C@@]14C(=C[C@H]5CC1C(C)(C)O[C@]4(C/C=C(/C)C(=O)N[C@@H](CC(C)C)C(=O)O)C5=O)C3=O)C=CC(C)(C)O2`, for which the zone of inhibition at 30 µg/disc in [1] worked out at 16.5 mm; in assay [3], 18.3 mm. The MBC in [2] turned out to be 50 µM (≈ 33.7 µg/mL); in [7], 25 µM (≈ 16.8 µg/mL). For the same molecule, the MIC in assay [4] and in assay [5] was 25 µM (≈ 16.8 µg/mL) in each case. In addition, the IC50 in assay [6] stood at 15.5 µM.

Consider `CC1(C)S[C@@H]2[C@H](NC(=O)[C@H](N)c3ccccc3)C(=O)N2[C@H]1C(=O)O` [AMPICILLIN], for which the zone of inhibition at 10 µg/disc in assay [9] stood at 17 mm; in assay [10], 6 mm. For the same molecule, the MBC is greater than 100 µM in assay [2] and 1.56 µM (≈ 0.545 µg/mL) in assay [7]. The MIC in assay [4] is greater than 100 µM; in assay [5], 1.56 µM (≈ 0.545 µg/mL).

As to `Cc1onc(-c2ccccc2)c1C(=O)N[C@@H]1C(=O)N2[C@@H]1SC(C)(C)[C@@H]2C(=O)O` [OXACILLIN], the values for the zone of inhibition at 1 µg/disc in [11] and in assay [12] were 6 mm and 28.9 mm, respectively. The MBC in [2] was greater than 19.9 µM; in assay [7], 1.25 µM (≈ 0.502 µg/mL). Further, the MIC in assay [4] is greater than 19.9 µM; in assay [5], 0.62 µM (≈ 0.249 µg/mL).

`CC(C)=CCc1c2c(c(O)c3c1O[C@@]14C(=C[C@H]5CC1C(C)(C)O[C@]4(C/C=C(/C)C(=O)N[C@@H](CCC(=O)OCc1ccccc1)C(=O)O)C5=O)C3=O)C=CC(C)(C)O2`: the zone of inhibition at 30 µg/disc in assay [1] stood at 6.53 mm.

On to `CC(C)=CCc1c2c(c(O)c3c1O[C@@]14C(=C[C@H]5CC1C(C)(C)O[C@]4(C/C=C(\C)CO)C5=O)C3=O)C=CC(C)(C)O2`, for which the values for the zone of inhibition at 30 µg/disc in assay [1] and in assay [3] were 7.75 mm and 8.57 mm, respectively. Further, the IC50 in assay [6] amounted to 2.69 µM; in assay [8], 0.98 µM.

Take `CC(C)=CCc1c2c(c(O)c3c1O[C@@]14C(=C[C@H]5CC1C(C)(C)O[C@]4(C/C=C(/C)C(=O)N[C@@H](CO)C(=O)O)C5=O)C3=O)C=CC(C)(C)O2`: the zone of inhibition at 30 µg/disc in assay [1] turned out to be 6.09 mm; in [3], 6.28 mm.
